The results in this text go back to ChEMBL document CHEMBL5338794, “Optimization of Orally Bioavailable Antileishmanial 2,4,5-Trisubstituted Benzamides” (J Med Chem, 2023).

As usually defined, the EC50 is the concentration at which the effect is half-maximal. Broadly, the Tmax is the time from dosing to the highest level. By AUC is commonly meant concentration integrated over time. Higher therefore signals more exposure. A word on the CL/F: it is clearance divided by bioavailability, as obtained after extravascular dosing. The term Cmax denotes the highest concentration seen after dosing.

Series [1] deals with Leishmania mexicana. Description: Antileishmanial activity against renilla luciferase-expressing Leishmania mexicana promastigotes infected in mouse J774.A1 cells assessed as inhibition of intracellular amastigotes growth incubated for 96 hrs by Renilla luciferase assay. The note with it: J774.A1, 96 h. The series is classed as functional, organism-based.
A short description of series [2]: Kinetic aqueous solubility of the compound in PBS at pH 7.4 incubated for 18 hrs by LC-MS analysis. The series is classed as physicochemical. The note with it: read-out: Kinetic_solubility.
In series [3] the test system is BJ. Put plainly: Cytotoxicity against human BJ cells assessed as reduction in cell viability incubated for 72 hrs by Cell TiterGlo assay. The series is classed as functional, cell-based. (In ATP-based viability assays light output follows the ATP content of the culture.)
Series [4] in a line: Metabolic stability in CD-1 mouse liver microsomes assessed as half life at 1 uM and measured upto 60 mins in presence of NADPH regenerating system by LC-MS/MS analysis. The series is classed as ADME, Microsome. The note with it: 1 h. The method in brief:
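Half-life and intrinsic clearance determined by incubation with mouse liver microsomes.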
(Microsomes from liver hold many membrane-bound enzymes, among them those of drug oxidation.)

Series [5] is described as follows: Volume of distribution in CD-1 mouse at 3 mg/kg,iv and measured upto 24 hrs by LC-MS/MS analysis. In kind it is ADME, organism-based. The conditions noted are these: in vivo. The method in brief: (§1)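 Single intravenous dose to mice at 3 mg/kg. Plasma concentration–time profile used for t1/2, Cmax, AUC, clearance and steady-state volume of distribution.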
Series [6] is described as follows: Tmax in CD-1 mouse at 10 mg/kg,po and measured upto 24 hrs by LC-MS/MS analysis. In kind it is ADME, organism-based. The conditions noted are these: in vivo. The method in brief: (§2)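 Single oral dose to mice at 10 mg/kg, in 20% PEG 400/80% (20% SBE-beta-CD in water). Plasma concentration–time profile used for t1/2, Cmax, Tmax, AUC, CL, apparent Vd and bioavailability (F).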

Series [7] can be described thus: AUC in CD-1 mouse at 10 mg/kg,po and measured upto 24 hrs by LC-MS/MS analysis. The series is classed as ADME, organism-based. On the set-up: time < 24 hrs, dose 10 mg/kg, route po. The note with it: in vivo. The method in brief: as §2
Series [8] has as its system Plasma. Description: Time during which plasma concentration exceeds EC50 for inhibition of proliferation of luciferase expressing Leishmania mexicana intracellular amastigotes cultured in mouse J774.A1 cells infected to CD-1 mouse at 10 mg/kg,po by LC-MS/MS analysis. In kind it is organism-based. The note with it: in vivo. The method in brief:
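Time that plasma concentration stays above the intracellular-amastigote EC50, read from the plasma profile after a single oral dose at 10 mg/kg in 20% PEG 400/80% (20% SBE-beta-CD in water).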

A short description of series [9]: Clearance in CD-1 mouse at 3 mg/kg,iv and measured upto 24 hrs by LC-MS/MS analysis. In kind it is ADME, organism-based. The note with it: in vivo. In short, it runs like this: as §1
A short description of series [10]: Clearance in CD-1 mouse at 10 mg/kg,po and measured upto 24 hrs by LC-MS/MS analysis. In kind it is ADME, organism-based. The conditions noted are these: in vivo. The method in brief:
as §2

For series [11], the system named is Leishmania mexicana. Description: Antileishmanial activity against Leishmania mexicana MNZY/BZ/62/M379 promastigotes infected in BALB/c mouse assessed as footpad lesion development at 50 mg/kg, po QD for 10 days administered at day 18 postinfection and measured after 5 weeks postinfection by caliper analysis. The series is classed as functional, organism-based. The note with it: time 10.0 day. The method in brief: (§3)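 BALB/c mice, 5 per group, infected with L. mexicana by footpad injection. Vehicle or HCl salt of compound given by oral gavage at 50 mg/kg/day for 10 consecutive days from day 18 postinfection. Lesion size measured by caliper up to 5 weeks postinfection, reported as mean ± SD. Groups compared by Mann–Whitney.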

The nature of series [12]: AUC in CD-1 mouse at 3 mg/kg,iv and measured upto 24 hrs by LC-MS/MS analysis. The note with it: in vivo. On the set-up: time < 24 hrs, dose 3 mg/kg, route iv. The series is classed as ADME, organism-based. In short, it runs like this: as §1
Series [13] concerns Leishmania mexicana. Put plainly: Antileishmanial activity against Leishmania mexicana MNZY/BZ/62/M379 promastigotes infected in BALB/c mouse assessed as fold reduction in footpad lesion development by measuring lesion size at 50 mg/kg, po QD for 10 days administered at day 18 postinfection and measured at 5 weeks postinfection by caliper analysis. In kind it is functional. The conditions noted are these: time 10 day. In short, it runs like this:
as §3

Series [14] is described as follows: Cmax in CD-1 mouse at 3 mg/kg,iv and measured upto 24 hrs by LC-MS/MS analysis. On the set-up: dose 3 mg/kg, time < 24 hrs, route iv. The conditions noted are these: in vivo. In kind it is ADME, organism-based. In short, it runs like this:
as §1

For series [15], the system named is Plasma. Description: Time during which plasma concentration exceeds EC50 for inhibition of proliferation of luciferase expressing Leishmania mexicana intracellular amastigotes cultured in mouse J774.A1 cells infected to CD-1 mouse at 3 mg/kg,iv by LC-MS/MS analysis. The series is classed as organism-based. The note with it: in vivo.
Series [16] can be described thus: Half life in CD-1 mouse at 10 mg/kg,po and measured upto 24 hrs by LC-MS/MS analysis. The note with it: in vivo. The series is classed as ADME, organism-based. The method in brief: as §2
Series [17] in a line: Cmax in CD-1 mouse at 10 mg/kg,po and measured upto 24 hrs by LC-MS/MS analysis. The series is classed as ADME, organism-based. Details: dose 10 mg/kg, time < 24 hrs, route po. The conditions noted are these: in vivo. In short, it runs like this: as §2
Series [18] is described as follows: Half life in CD-1 mouse at 3 mg/kg,iv and measured upto 24 hrs by LC-MS/MS analysis. The series is classed as ADME, organism-based. The note with it: in vivo. The method in brief: as §1
Series [19] in a line: Oral bioavailability in CD-1 mouse at 10 mg/kg and measured upto 24 hrs by LC-MS/MS analysis. The series is classed as ADME, organism-based. The conditions noted are these: in vivo. In short, it runs like this:
as §2

Series [20] can be described thus: Volume of distribution in CD-1 mouse at 10 mg/kg,po and measured upto 24 hrs by LC-MS/MS analysis. The series is classed as ADME, organism-based. The note with it: in vivo. In short, it runs like this: as §2

SMILES strings stand for the structures. ≈ marks a conversion by molar mass, not a printed value. Calls of active or inactive are those of the source. No cut-off for these calls is given here.

With `O=C(Nc1cncc(-c2nc3ccccc3o2)c1)c1ccc(N2CCNCC2)c([N+](=O)[O-])c1`, the EC50 was found to be 500 nM in series [1] and 20000 nM in series [3]. In addition, in series [2], the solubility kinetic at 18 h is 15 µM (≈ 6.67 µg/mL). In addition, the t1/2 in series [4] was 2.3 h.
In the case of `Cc1ccc(-c2nc3ccccc3s2)cc1NC(=O)c1cc([N+](=O)[O-])c(F)cc1F`, the EC50 in series [1] was 600 nM; in series [3], above 25000 nM. Besides, the solubility kinetic at 18 h in [2] came out at 22 µM (≈ 9.36 µg/mL). In addition, in [4], the t1/2 amounted to 0.45 h.
As for `O=C(Nc1ccc(Cl)c(Cl)c1)c1ccc(N2CCNCC2)c([N+](=O)[O-])c1`, the results for the Vd in [5] and in series [20] were 9.3 L/kg and 6.8 L/kg, respectively. Besides, the EC50 in [1] was determined as 700 nM; in series [3] it was 15000 nM. For the same molecule, the Tmax in series [6] was determined as 2 h. The AUC was found to be 7.82 µM·h in series [7] and 2.85 µM·h in series [12]. The “T>EC50” value in series [8] stood at 5.5 h; in [15], 1.5 h. For the same molecule, the CL in series [9] amounted to 42.8 mL/min/kg. The apparent clearance (CL/F) in series [10] was 53.5 mL/min/kg. Also, the result in series [11] was inactive. Also, in series [13], the “fold change (FC)” value was 10. Also, the solubility kinetic at 18 h in series [2] stood at 46 µM (≈ 18.2 µg/mL). The Cmax came out at 1950 nM in series [14] and 1000 nM in [17]. The t1/2 in series [16] stood at 3.6 h; in series [18] it was 3.4 h; in [4], 1.92 h. Besides, in series [19], the F turned out to be 80%.
On to `Cc1cc(Cl)c(Cl)cc1NC(=O)c1ccc(N2CCNCC2)nc1`, for which the EC50 is 900 nM in series [1] and 24000 nM in series [3]. In addition, the solubility kinetic at 18 h in [2] came out at 188 µM (≈ 68.7 µg/mL). The t1/2 in [4] amounted to 0.5 h.
In the same order, the values of `Cc1ccc(-c2nc3ccccc3o2)cc1NC(=O)c1cc([N+](=O)[O-])c(N2CCNCC2)cc1Cl` are 200 nM, 19100 nM, 12.8 µM (≈ 6.3 µg/mL) and 2 h.
For `O=C(Nc1cncc(-c2nc3ccccc3o2)c1)c1cc([N+](=O)[O-])c(N2CCNCC2)cc1Cl` the same measures were 800 nM, 3100 nM, 12.4 µM (≈ 5.94 µg/mL) and 2.17 h.
For `Cc1cc(Cl)c(Cl)cc1NC(=O)c1ccc(N2CCNCC2)c([N+](=O)[O-])c1` the same measures were 800 nM, 24900 nM, 31 µM (≈ 12.7 µg/mL) and 1.12 h.
As for `Cc1cc(Cl)c(Cl)cc1NC(=O)c1cc([N+](=O)[O-])c(N2CCNCC2)cc1Cl`, the EC50 is 100 nM in series [1] and 14200 nM in series [3]. Moreover, the solubility kinetic at 18 h in series [2] turned out to be 5.3 µM (≈ 2.35 µg/mL). Further, in series [4], the t1/2 came to 0.933 h.
Consider `O=C(Nc1cccc(-c2ncco2)c1)c1cc([N+](=O)[O-])c(F)cc1F`, for which the EC50 amounted to 700 nM in [1] and 1500 nM in series [3]. For the same molecule, the solubility kinetic at 18 h in series [2] was determined as 9.4 µM (≈ 3.25 µg/mL). Moreover, the t1/2 in series [4] was 0.01 h.
In the same order, the values of `Cc1cc(Cl)c(Cl)cc1NC(=O)c1ccc(N2CCNCC2)c(C#N)c1` are 900 nM, 13500 nM, 3.6 µM (≈ 1.4 µg/mL) and 0.8 h.
